Measurements from PubChem BioAssay.
Records with an inconclusive call do not appear. The source made the active and inactive calls.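 Rule for the calls, unless noted: active = viability increase at or above a cutoff of the median across tested compounds plus 3 SD (cut at about 8.5% in these data, passing the limit was not always enough); inconclusive = some gains above the cutoff, reason not given; inactive = the rest.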

Experiments:
[1] = OD615 S. cerevisiae growth inhibition, permissive medium, pilot counter-assay, permissive growth control for S. cerevisiae lifespan shortening project (AID 705;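 active = growth inhibition above 25% in both replicates, a cutoff set 3 SD above the mean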); conditions: OD615, 24 h, at 10 µM, stronger effect = higher value
Procedure, shortened: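 System: Engineered DeaD yeast | Buffer or medium: SC raffinose/galactose permissive medium | Doses: 10 µM single dose, 0.25% DMSO | Times: 24 h exposure, 30 °C | Measured by: OD615 turbidity read | Read-out: Yeast growth inhibition indicated by reduced 24 h OD615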

[2] = Restrictive medium S. cerevisiae growth inhibition, OD615, pilot screen of yeast lifespan reduction project, restrictive growth control (AID 706;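 active = growth inhibition above a set limit, 3 SD over mean compound inhibition, in both replicates, cut at about 43% in these data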;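 note: modified DeaD lifespan yeast strain shifted to restrictive glucose medium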); conditions: OD615, 48 h, at 10 µM, stronger effect = higher value
Procedure, shortened: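 Assay system: engineered S. cerevisiae DeaD strain; Buffer or medium: CSMM-D glucose medium; Dosing: 10 µM compound, 0.25% DMSO; Times: cell pre-growth 4 h, compound exposure 48 h, 30 °C; Detection: absorbance (optical density) measured at 615 nm.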

[3] = viability gain of MRP-1-high H69AR cells under doxorubicin, pilot screen, MRP-1 activator project, CellTiter-Glo, duplicate (AID 807); conditions: H69AR viability with doxorubicin, CellTiter-Glo luminescence; at 10 µM; stronger effect = higher value;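 note: compound pretreatment 18-22 h then 72 h combined with doxorubicin; 0% = doxorubicin alone and 100% = vehicle without doxorubicin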
[4] = growth suppression of beta-catenin knockout HCT116, pilot screen, human colon tumor cells (AID 823;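 active = cell viability at or below a set limit in both duplicate runs, the limit being the all-compound median minus 4 SD, cut at about 23% in these data, passing the limit was not always enough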;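 note: 0% = wells killed by 20 µM Hyamine and 100% = untreated DMSO cell wells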); conditions: CellTiter-Glo, 60 h, at 10 µM, stronger effect = lower value
[5] = growth suppression of PTEN-deleted HCT116, pilot screen, cell-based, HCT116 clonal line, CellTiter-Glo (AID 824;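 active = viability at or below 27.92% in each of two runs, the all-compound median minus 4 SD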;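 note: 0% = 20 µM Hyamine control and 100% = vehicle cell control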); conditions: 60 h, at 10 µM, stronger effect = lower value
[6] = inhibitors of the yeast RAM network, pilot screen, dse1pr::URA3 reporter, 5-FOA selection (AID 869;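 active = inhibition over a set limit, the all-compound mean plus 3 SD, in both replicate runs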;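 note: 0% = DMSO wells with no growth and 100% = 10 µM 1-NA-PP1 with full growth; RAM network block rescues cells from 5-FOA so hits raise OD615 growth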); conditions: S. cerevisiae dse1pr::URA3 5-FOA growth, OD615, 2 d; at 10 µM; stronger effect = higher value; strain carries analog-sensitive mutant Cbk1 kinase
[7] = RAM signaling pathway blockade in yeast – S. cerevisiae, Pdr1DBD-CYC8 efflux-inhibited sensitized strain, primary screen (AID 1298;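 active = RAM network inhibition above 8.4% in each of two replicates, 3 SD over the compound average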;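 note: 0% = DMSO untreated cells without growth and 100% = 10 µM 1-NA-PP1 full growth; higher means more yeast growth rescued from 5-FOA killing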); conditions: S. cerevisiae cbk1-as DSE1-URA3 strain, 5-FOA growth OD615, 2 d; at 50 µM; stronger effect = higher value

Cc1ccc2c(CC(=O)O)coc2c1C
inactive: growth inhibition [1] 3.31% | growth inhibition [2] 33.3% | viability increase [3] -2.01% | viability [4] 88% | viability [5] 89.5% | inhibition [6] -0.555% | RAM network inhibition [7] -1.19%

O=C(c1cc2ccccn2n1)N1CCCC1
inactive: growth inhibition [1] -5.76% | growth inhibition [2] -2.7% | viability increase [3] -1.17% | viability [4] 103% | viability [5] 100% | inhibition [6] 1.79% | RAM network inhibition [7] 6.63%

COC(=O)C1C2C=CC3(CN(C(C)C)C(=O)C13)O2 (stereo unspecified)
inactive: growth inhibition [1] -11.7% | growth inhibition [2] -17.2% | viability increase [3] -1.07% | viability [4] 106% | viability [5] 102% | inhibition [6] -0.215% | RAM network inhibition [7] 1.89%

O=C(NC1=NCCS1)C1CC2CCC1C2 (stereo unspecified)
inactive: growth inhibition [1] 7.66% | growth inhibition [2] 6.69% | viability increase [3] -2.34% | viability [4] 99.1% | viability [5] 97.1% | inhibition [6] 1.96% | RAM network inhibition [7] 3.02%

CCOc1cc(C2CC(=O)NC(SCC)=C2C#N)ccc1O (stereo unspecified)
inactive: growth inhibition [1] -16.8% | growth inhibition [2] -5.38% | viability increase [3] -1.97% | viability [4] 107% | viability [5] 92.6% | inhibition [6] 1.97% | RAM network inhibition [7] 0.15%

COc1ccc(CCNc2ncnc3nc[nH]c23)cc1OC
inactive: growth inhibition [1] 0.1% | growth inhibition [2] 20% | viability increase [3] -3.11% | viability [4] 82.8% | viability [5] 84.7% | inhibition [6] 0.57% | RAM network inhibition [7] 1.46%

CCOC(=O)C1=C(C)NC(=O)NC1c1ccc(OCC(=O)Nc2ccccc2)c(OC)c1 (stereo unspecified)
inactive: growth inhibition [1] -2.03% | growth inhibition [2] -26% | viability increase [3] -1.88% | viability [4] 102% | viability [5] 95% | inhibition [6] 2.01% | RAM network inhibition [7] 0.32%

CCOCCCNC(=O)c1cc2c(=O)n3cccc(C)c3nc2n1C
active: viability [4] 19% | viability [5] 24.4%
inactive: growth inhibition [1] -19.1% | growth inhibition [2] -15.2% | viability increase [3] -5.27% | inhibition [6] 2.11% | RAM network inhibition [7] 2.32%

O=C(NCc1ccc2c(c1)OCO2)C1CCC(CNc2c(N3CCCC3)c(=O)c2=O)CC1 (stereo unspecified)
inactive: growth inhibition [1] -5.55% | growth inhibition [2] -7.12% | viability increase [3] -1.29% | viability [4] 104% | viability [5] 102% | inhibition [6] 3.97% | RAM network inhibition [7] 1.53%

O=C1N/C(=N/c2ccccn2)SC1Cc1ccccc1 (stereo unspecified)
inactive: growth inhibition [1] 0.405% | growth inhibition [2] 1.97% | viability increase [3] 0.48% | viability [4] 102% | viability [5] 93.6% | inhibition [6] 3.98% | RAM network inhibition [7] 6.35%

O=C(c1ccccc1)C(Sc1ncn[nH]1)c1ccccc1 (stereo unspecified)
inactive: growth inhibition [1] -8.75% | growth inhibition [2] 0.305% | viability increase [3] 5.4% | viability [4] 92.5% | viability [5] 85.7% | inhibition [6] 1.1% | RAM network inhibition [7] 2.92%

CCCn1c(CNS(=O)(=O)c2ccc(C)cc2)nc2ccccc21
inactive: growth inhibition [1] -7.5% | growth inhibition [2] 7.18% | viability increase [3] -2.43% | viability [4] 83.6% | viability [5] 85.2% | inhibition [6] 0.135% | RAM network inhibition [7] 0.52%

COc1cc(C(=O)Nc2cc(C)c(OCC(=O)N3CCOCC3)c(C)c2)cc(OC)c1OC
inactive: growth inhibition [1] -2.29% | growth inhibition [2] 1.77% | viability increase [3] -2.98% | viability [4] 88.8% | viability [5] 90.4% | inhibition [6] 1.64% | RAM network inhibition [7] 4.86%

CCOC(=O)N1CCN(C2CC(=O)N(c3ccccc3)C2=O)CC1 (stereo unspecified)
inactive: growth inhibition [1] 4.38% | growth inhibition [2] 10.5% | viability increase [3] 0.58% | viability [4] 100% | viability [5] 101% | inhibition [6] 0.005% | RAM network inhibition [7] -0.04%

Cc1onc(-c2ccccc2)c1C(=O)Nc1cccc(C#N)c1
inactive: growth inhibition [1] -20.3% | growth inhibition [2] -6.79% | viability increase [3] -2.52% | viability [4] 96.5% | viability [5] 88.5% | inhibition [6] 2.92% | RAM network inhibition [7] 4.56%

COC(=O)c1coc(-c2ccc(C)cc2)c1C(=O)OC
inactive: growth inhibition [1] -4.24% | growth inhibition [2] 2% | viability increase [3] 0.08% | viability [4] 88.6% | viability [5] 95.9% | inhibition [6] 0.11% | RAM network inhibition [7] 3.96%

O=C(NCc1cccnc1)NC1(c2ccccc2)CC1
inactive: growth inhibition [1] -2.17% | growth inhibition [2] -17.7% | viability increase [3] 0.15% | viability [4] 106% | viability [5] 100% | inhibition [6] 0.49% | RAM network inhibition [7] 0.4%

CCN(CC)S(=O)(=O)c1ccc(C2CNC(=O)C2)cc1 (stereo unspecified)
inactive: growth inhibition [1] -6.66% | growth inhibition [2] -3.95% | viability increase [3] 1.75% | viability [4] 106% | viability [5] 102% | inhibition [6] 1.48% | RAM network inhibition [7] -0.31%
